Reference: article PMC3940870 (Nature, 2013)

What was measured:
[1] = system: P. falciparum NF54 gametocytes; experiment: Gametocyte viability assay; type: cell-based; conditions: Plasmodium falciparum, NF54, 72 h, read-out: IC50, gametocyte viability
Procedure, shortened: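 NF54 stage III–V gametocytes came from cultures cleared of asexual parasites with 50 mM N-acetyl-D-glucosamine for 3 days, then purified on a discontinuous Percoll gradient. Viability was read by a modified pLDH assay with resazurin substrate after 72-hr exposure. The 9-point series (0.1 nM–1 μM, 0.5 log10 steps) ran in quadruplicate over 2 plates and 2 parasite batches. Controls were 1 μM DHA (MIN) and vehicle (MAX). IC50 came from four-parameter nonlinear regression.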

[2] = system: P. berghei sporozoites expressing luciferase; conditions: 2.5 mg/kg; stated as known, no reference given; cited from earlier work
[3] = system: P. falciparum schizonts (Dd2), reinvasion of RBCs; experiment: Physical disruption/merozoite release assay; type: cell-based, Plasmodium falciparum; conditions: ~5×IC50 imidazopyrazine or 1 μM E-64

## C[C@H]1[C@@H](O)O[C@@H]2O[C@@]3(C)CC[C@H]4[C@H](C)CC[C@@H]1[C@@]24OO3 [DHA, dihydroartemisinin]
[1]
  IC50: 15.8 nM

## O=C1C(O)=C([C@H]2CC[C@H](c3ccc(Cl)cc3)CC2)C(=O)c2ccccc21 [ATQ, atovaquone]
[2]
  causal prophylactic protection: 100%

## CC(C)C[C@H](NC(=O)[C@H]1O[C@@H]1C(=O)O)C(=O)NCCCCN=C(N)N [E-64]
[3]
  reinvasion parasitemia after mechanical rupture of treated schizonts: 2–3%
